Active and inactive are the calls of the source. The rule behind the calls is not given here.
Experiments:
ASPC1 [1] = test: Growth inhibition of human AsPC1 cells at 50 uM after 48 hrs by MTT assay; format: functional; conditions: ASPC1, 48 h, read-out: GI
Outline: (§1)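 Single-concentration MTT screen at 50 µM over 48 h in 96-well plates. Compounds giving >50% inhibition were rescreened at 30 µM. OD read at 570 nm, reference 620 nm. Result expressed as % growth inhibition versus untreated control. Mitomycin C, adriamycin or 5-fluorouracil used as positive controls. Mean ± SD of three independent experiments.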

HL-60 [2] = test: Cell cycle arrest in human HL60 cells assessed as G2/M phase cells at 10 uM after 24 hrs by PI staining-based flow cytometric analysis (reference value: 3%); format: functional
HL-60 [3] = test: Induction of apoptosis in human HL60 cells assessed as apoptotic bodies at 20 uM after 24 hrs by Hoechst 33258 staining; format: functional, cell-based
Outline: (§2)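 HL-60 cells (1 × 10⁶/2 ml) treated 24 h at 15 and 20 µM, pelleted at 300 g and washed. Stained with Hoechst 33258, then examined under an inverted fluorescence microscope (10×, UV excitation) for nuclear condensation, blebbing and apoptotic bodies.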

HL-60 [4] = test: Induction of apoptosis in human HL60 cells at 5 uM after 24 hrs by PI-staining based flow cytometric analysis (reference value: 0.7 %); format: functional
MDA-MB-435 [5] = test: Growth inhibition of human MDA-MB-435 cells at 30 uM after 48 hrs by MTT assay; format: functional, cell-based; outline: as §1
HL-60 [6] = test: Induction of apoptosis in human HL60 cells assessed as nuclear blebbing after 24 hrs by Hoechst 33258 staining; format: functional, cell-based; outline: as §2
HL-60 [7] = test: Induction of mitochondrial membrane potential loss in human HL60 cells at 20 uM after 24 hrs by rhodamine-123 staining method (reference value: 7%); format: functional
Outline: (§3)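 HL-60 cells (1 × 10⁶/2 ml/well) treated 24 h at 15 or 20 µM, then incubated with rhodamine-123 (200 nM) for 40 min. Loss of dye uptake measured by flow cytometry. Camptothecin (4 µM, 6 h) as positive control. Representative of three experiments.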

HL-60 [8] = test: Cell cycle arrest in human HL60 cells assessed as accumulation of G0/G1 phase cells at 10 uM after 24 hrs by PI staining-based flow cytometric analysis (reference value: 48%); format: functional
MCF7 [9] = test: Growth inhibition of human MCF7 cells at 50 uM after 48 hrs by MTT assay; format: functional; conditions: MCF7, 48 h, read-out: GI; outline: as §1
HL-60 [10] = test: Growth inhibition of human HL60 cells at 50 uM after 48 hrs by MTT assay; format: functional; conditions: HL-60, 48 h, read-out: GI; outline: as §1
HL-60 [11] = test: Cell cycle arrest in human HL60 cells assessed as G2/M phase cells at 20 uM after 24 hrs by PI staining-based flow cytometric analysis (reference value: 3%); format: functional
PC-3 [12] = test: Cytotoxicity against human PC3 cells after 48 hrs by MTT assay; format: functional, cell-based; conditions: PC-3, 48 h
Outline: (§4)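 MTT assay in 96-well plates, 48 h exposure across 1–100 µM. OD read at 570 nm against a 620 nm reference. Untreated control OD taken as 100% viability. IC50 derived from the concentration–response curves. Mean ± SD, n = 8 wells, from three independent experiments.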

MIA PaCa-2 [13] = test: Cytotoxicity against human MIAPaCa2 cells after 48 hrs by MTT assay; format: functional, cell-based; conditions: MIA PaCa-2, 48 h; outline: as §4
PC-3 [14] = test: Growth inhibition of human PC3 cells at 50 uM after 48 hrs by MTT assay; format: functional; conditions: PC-3, 48 h, read-out: GI; outline: as §1
MCF7 [15] = test: Growth inhibition of human MCF7 cells at 30 uM after 48 hrs by MTT assay; format: functional, cell-based; outline: as §1
HL-60 [16] = test: Induction of apoptosis in human HL60 cells assessed as nuclear condensation after 24 hrs by Hoechst 33258 staining; format: functional, cell-based; outline: as §2
HL-60 [17] = test: Cell cycle arrest in human HL60 cells assessed as decrease in S phase cells after 24 hrs by PI staining-based flow cytometric analysis; format: functional
HL-60 [18] = test: Induction of mitochondrial membrane potential loss in human HL60 cells at 15 uM after 24 hrs by rhodamine-123 staining method (reference value: 7%); format: functional; outline: as §3
HL-60 [19] = test: Cytotoxicity against human HL60 cells after 24 hrs by MTT assay; format: functional, cell-based; conditions: HL-60, 24 h
Outline: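 HL-60 cells exposed 24 h to a range of concentrations, then MTT reduction measured. Untreated control OD taken as 100% viability; IC50 derived from the curve. Mean ± SD, n = 8 wells, three independent experiments.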

MIA PaCa-2 [20] = test: Growth inhibition of human MIAPaCa2 cells at 30 uM after 48 hrs by MTT assay; format: functional, cell-based; outline: as §1
HL-60 [21] = test: Induction of apoptosis in human HL60 cells at 20 uM after 24 hrs by PI-staining based flow cytometric analysis (reference value: 0.7 %); format: functional
HL-60 [22] = test: Cell cycle arrest in human HL60 cells assessed as G2/M phase cells at 5 uM after 24 hrs by PI staining-based flow cytometric analysis (reference value: 3%); format: functional
HL-60 [23] = test: Cell cycle arrest in human HL60 cells assessed as G2/M phase cells at 15 uM after 24 hrs by PI staining-based flow cytometric analysis (reference value: 3%); format: functional
HL-60 [24] = test: Cell cycle arrest in human HL60 cells assessed as accumulation of G0/G1 phase cells at 5 uM after 24 hrs by PI staining-based flow cytometric analysis (reference value: 48%); format: functional
ASPC1 [25] = test: Growth inhibition of human AsPC1 cells at 30 uM after 48 hrs by MTT assay; format: functional, cell-based; outline: as §1
HL-60 [26] = test: Cell cycle arrest in human HL60 cells assessed as S phase cells at 10 uM after 24 hrs by PI staining-based flow cytometric analysis (reference value: 49%); format: functional
HL-60 [27] = test: Cell cycle arrest in human HL60 cells assessed as accumulation of G0/G1 phase cells at 15 uM after 24 hrs by PI staining-based flow cytometric analysis (reference value: 48%); format: functional
HL-60 [28] = test: Cell cycle arrest in human HL60 cells assessed as decrease in G2/M phase cells after 24 hrs by PI staining-based flow cytometric analysis; format: functional
HL-60 [29] = test: Induction of apoptosis in human HL60 cells at 10 uM after 24 hrs by PI-staining based flow cytometric analysis (reference value: 0.7 %); format: functional
Caco-2 [30] = test: Cytotoxicity against human Caco2 cells after 48 hrs by MTT assay; format: functional, cell-based; conditions: Caco-2, 48 h; outline: as §4
HL-60 [31] = test: Cell cycle arrest in human HL60 cells assessed as accumulation of G0/G1 phase cells at 20 uM after 24 hrs by PI staining-based flow cytometric analysis (reference value: 48%); format: functional
HL-60 [32] = test: Induction of apoptosis in human HL60 cells at 15 uM after 24 hrs by PI-staining based flow cytometric analysis (reference value: 0.7 %); format: functional
HL-60 [33] = test: Induction of apoptosis in human HL60 cells assessed as accumulation of sub-G0/G1 phase cells after 24 hrs by PI-staining based flow cytometric analysis; format: functional, cell-based
MIA PaCa-2 [34] = test: Growth inhibition of human MIAPaCa2 cells at 50 uM after 48 hrs by MTT assay; format: functional; conditions: MIA PaCa-2, 48 h, read-out: GI; outline: as §1
HL-60 [35] = test: Induction of apoptosis in human HL60 cells assessed as DNA fragmentation at 20 uM after 24 hrs by SDS-PAGE analysis; format: functional, cell-based; conditions: in the assay text read “agarose gel electrophoresis” for “SDS-PAGE analysis”
Outline: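 HL-60 cells (2 × 10⁶/3 ml/well) treated at 20 µM for 24 h. Lysed, then digested with RNase (400 µg/ml, 37 °C, 90 min) and proteinase K (200 µg/ml, 50 °C, 1 h). DNA extracted with phenol/chloroform/isoamyl alcohol and alcohol-precipitated. Run on 1.8% agarose gel at 70 V for 1 h, stained with ethidium bromide, and scored for laddering.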

HL-60 [36] = test: Cell cycle arrest in human HL60 cells assessed as S phase cells at 20 uM after 24 hrs by PI staining-based flow cytometric analysis (reference value: 49%); format: functional
PC-3 [37] = test: Growth inhibition of human PC3 cells at 30 uM after 48 hrs by MTT assay; format: functional, cell-based; outline: as §1
Caco-2 [38] = test: Growth inhibition of human Caco2 cells at 50 uM after 48 hrs by MTT assay; format: functional; conditions: Caco-2, 48 h, read-out: GI; outline: as §1
HL-60 [39] = test: Cell cycle arrest in human HL60 cells assessed as S phase cells at 5 uM after 24 hrs by PI staining-based flow cytometric analysis (reference value: 49%); format: functional
HL-60 [40] = test: Cell cycle arrest in human HL60 cells assessed as S phase cells at 15 uM after 24 hrs by PI staining-based flow cytometric analysis (reference value: 49%); format: functional
MDA-MB-435 [41] = test: Growth inhibition of human MDA-MB-435 cells at 50 uM after 48 hrs by MTT assay; format: functional; conditions: MDA-MB-435, 48 h, read-out: GI; outline: as §1
Caco-2 [42] = test: Growth inhibition of human Caco2 cells at 30 uM after 48 hrs by MTT assay; format: functional, cell-based; outline: as §1
HL-60 [43] = test: Cell cycle arrest in human HL60 cells assessed as accumulation of G0/G1 phase cells after 24 hrs by PI staining-based flow cytometric analysis; format: functional
HL-60 [44] = test: Growth inhibition of human HL60 cells at 30 uM after 48 hrs by MTT assay; format: functional, cell-based; outline: as §1

In the case of `CC1(C)CCc2cc(C(=O)/C=C/c3ccc(C#N)cc3)c3c(c2O1)CCC(C)(C)O3`, the inhibition of growth at 50 µM (ASPC1 [1]) is reported as 48%, the Activity (HL-60 [2]) is reported as 5% and the Activity (HL-60 [3]) is reported as “Active”. For the same compound, the Activity (HL-60 [4]) was 1%, the “growth inhibition (GI)” value (MDA-MB-435 [5]) was “Active” and the Activity (HL-60 [6]) was “Dose-dependent effect”. The Activity (HL-60 [7]) was 61%, the Activity (HL-60 [8]) was 56% and the inhibition of growth at 50 µM (MCF7 [9]) was 78%. For the same compound, the inhibition of growth at 50 µM (HL-60 [10]) was 93%, the Activity (HL-60 [11]) was 3% and the IC50 (PC-3 [12]) was 7 µM. The IC50 (MIA PaCa-2 [13]) was 12 µM, the inhibition of growth at 50 µM (PC-3 [14]) was 76% and the “growth inhibition (GI)” value (MCF7 [15]) was “Active”. For the same compound, the Activity (HL-60 [16]) was “Dose-dependent effect”, the Activity (HL-60 [17]) was “Dose-dependent effect” and the Activity (HL-60 [18]) was 49%. The IC50 (HL-60 [19]) was 16 µM, the “growth inhibition (GI)” value (MIA PaCa-2 [20]) was “Active” and the Activity (HL-60 [21]) was 71%. For the same compound, the Activity (HL-60 [22]) was 6%, the Activity (HL-60 [23]) was 4% and the Activity (HL-60 [24]) was 48%. The “growth inhibition (GI)” value (ASPC1 [25]) was “Active”, the Activity (HL-60 [26]) was 39% and the Activity (HL-60 [27]) was 73%. For the same compound, the Activity (HL-60 [28]) was “Dose-dependent effect”, the Activity (HL-60 [29]) was 11% and the IC50 (Caco-2 [30]) was 12 µM. The Activity (HL-60 [31]) was 88%, the Activity (HL-60 [32]) was 31% and the Activity (HL-60 [33]) was “Dose-dependent effect”. The inhibition of growth at 50 µM (MIA PaCa-2 [34]) was 76%, the Activity (HL-60 [35]) was “Active” and the Activity (HL-60 [36]) was 9%. The “growth inhibition (GI)” value (PC-3 [37]) was “Active”, the inhibition of growth at 50 µM (Caco-2 [38]) was 93% and the Activity (HL-60 [39]) was 46%. For the same compound, the Activity (HL-60 [40]) was 23%, the inhibition of growth at 50 µM (MDA-MB-435 [41]) was 88% and the “growth inhibition (GI)” value (Caco-2 [42]) was “Active”. For the same compound, the Activity (HL-60 [43]) was “Dose-dependent effect” and the “growth inhibition (GI)” value (HL-60 [44]) was “Active”.
Work on `CC1(C)CCc2cc(C(=O)/C=C/c3ccccc3)c3c(c2O1)CCC(C)(C)O3` yielded an inhibition of growth at 50 µM (ASPC1 [1]) of 17%, an inhibition of growth at 50 µM (MCF7 [9]) of 14% and an inhibition of growth at 50 µM (HL-60 [10]) of 32%. It also gave an inhibition of growth at 50 µM (PC-3 [14]) of 51%, an inhibition of growth at 50 µM (MIA PaCa-2 [34]) of 24% and an inhibition of growth at 50 µM (Caco-2 [38]) of 34%. It also gave an inhibition of growth at 50 µM (MDA-MB-435 [41]) of 47%.
Compound `CC1(C)CCc2cc(C(=O)/C=C/c3ccccc3Cl)c3c(c2O1)CCC(C)(C)O3` has an inhibition of growth at 50 µM (ASPC1 [1]) of 15%, an inhibition of growth at 50 µM (MCF7 [9]) of 9% and an inhibition of growth at 50 µM (HL-60 [10]) of 41%. The inhibition of growth at 50 µM (PC-3 [14]) was 52%, the inhibition of growth at 50 µM (MIA PaCa-2 [34]) was 31% and the inhibition of growth at 50 µM (Caco-2 [38]) was 11%. For the same compound, the inhibition of growth at 50 µM (MDA-MB-435 [41]) was 33%.

Source: ChEMBL document CHEMBL2331355, “Synthesis, structure activity relationship and mode of action of 3-substitutedphenyl-1-(2,2,8,8-tetramethyl-3,4,9,10-tetrahydro-2H,8H-pyrano[2,3-f]chromen-6-yl)-propenones as novel anticancer agents in human leukaemia HL-60 cells” (Eur J Med Chem, 2013)
